Source: ChEMBL document CHEMBL5376013, “Design, synthesis and biological evaluation of novel morpholinopyrimidine-5-carbonitrile derivatives as dual PI3K/mTOR inhibitors” (RSC Med Chem, 2024)

Experiments:
Type in all cases: functional
Conditions in all cases: read-out: GI
[1] = tested on: HOP-92; test: Antitumor activity against human HOP-92 cells assessed as growth inhibition at 10 uM relative to control
Method in brief: (§1)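 After drug addition, plates were incubated 48 h at 37 °C under 5% CO2. Adherent cells were fixed with cold TCA (10% final, 60 min, 4 °C) and suspension cells with 16% final TCA. Staining used 0.4% SRB in 1% acetic acid, solubilized in 10 mM trizma, read at A515. Percent growth was calculated from time-zero, control and treated absorbances.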

[2] = tested on: SF-295; test: Antitumor activity against human SF-295 cells assessed as growth inhibition at 10 uM relative to control; method in brief: as §1
[3] = tested on: UO-31; test: Antitumor activity against human UO-31 cells assessed as growth inhibition at 10 uM relative to control
Method in brief: (§2)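 Drug exposure 48 h at 37 °C, 5% CO2. Adherent cells fixed with cold TCA (10% final), suspension cells with TCA (16% final). Stained with 0.4% SRB in 1% acetic acid, dissolved in 10 mM Tris, A515. Growth relative to time-zero and untreated control.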

[4] = tested on: Malme-3M; test: Antitumor activity against human Malme-3M cells assessed as growth inhibition at 10 uM relative to control; method in brief: as §1
[5] = tested on: NCI-H522; test: Antitumor activity against human NCI-H522 cells assessed as growth inhibition at 10 uM relative to control; method in brief: as §1
[6] = tested on: SK-MEL-28; test: Antitumor activity against human SK-MEL-28 cells assessed as growth inhibition at 10 uM relative to control; method in brief: as §2
[7] = tested on: ACHN; test: Antitumor activity against human ACHN cells assessed as growth inhibition at 10 uM relative to control; method in brief: as §1
[8] = tested on: OVCAR-8; test: Antitumor activity against human OVCAR-8 cells assessed as growth inhibition at 10 uM relative to control; method in brief: as §1
[9] = tested on: SF-539; test: Antitumor activity against human SF-539 cells assessed as growth inhibition at 10 uM relative to control; method in brief: as §1
[10] = tested on: MDA-MB-435; test: Antitumor activity against human MDA-MB-435 cells assessed as growth inhibition at 10 uM relative to control; method in brief: as §1
[11] = tested on: HCC 2998; test: Antitumor activity against human HCC 2998 cells assessed as growth inhibition at 10 uM relative to control; method in brief: as §1
[12] = tested on: MDA-MB-231; test: Antitumor activity against human MDA-MB-231 cells assessed as growth inhibition at 10 uM relative to control; method in brief: as §1
[13] = tested on: HOP-62; test: Antitumor activity against human HOP-62 cells assessed as growth inhibition at 10 uM relative to control; method in brief: as §1
[14] = tested on: K562; test: Antitumor activity against human K562 cells assessed as growth inhibition at 10 uM relative to control; method in brief: as §1
[15] = tested on: SR; test: Antitumor activity against human SR cells assessed as growth inhibition at 10 uM relative to control; method in brief: as §2
[16] = tested on: RXF 393; test: Antitumor activity against human RXF 393 cells assessed as growth inhibition at 10 uM relative to control; method in brief: as §1
[17] = tested on: HCT-116; test: Antitumor activity against human HCT-116 cells assessed as growth inhibition at 10 uM relative to control; method in brief: as §1
[18] = tested on: IGROV-1; test: Antitumor activity against human IGROV-1 cells assessed as growth inhibition at 10 uM relative to control; method in brief: as §1
[19] = tested on: RPMI-8226; test: Antitumor activity against human RPMI-8226 cells assessed as growth inhibition at 10 uM relative to control; method in brief: as §1
[20] = tested on: NCI/ADR-RES; test: Antitumor activity against human NCI-ADR-RES cells assessed as growth inhibition at 10 uM relative to control; method in brief: as §1
[21] = tested on: NCI-H23; test: Antitumor activity against human NCI-H23 cells assessed as growth inhibition at 10 uM relative to control; method in brief: as §1
[22] = tested on: EKVX; test: Antitumor activity against human EKVX cells assessed as growth inhibition at 10 uM relative to control; method in brief: as §1
[23] = tested on: KM12; test: Antitumor activity against human KM12 cells assessed as growth inhibition at 10 uM relative to control; method in brief: as §1
[24] = tested on: SNB-75; test: Antitumor activity against human SNB-75 cells assessed as growth inhibition at 10 uM relative to control; method in brief: as §2
[25] = tested on: A498; test: Antitumor activity against human A498 cells assessed as growth inhibition at 10 uM relative to control; method in brief: as §1
[26] = tested on: M14; test: Antitumor activity against human M14 cells assessed as growth inhibition at 10 uM relative to control; method in brief: as §1
[27] = tested on: U-251; test: Antitumor activity against human U-251 cells assessed as growth inhibition at 10 uM relative to control; method in brief: as §2
[28] = tested on: DU-145; test: Antitumor activity against human DU-145 cells assessed as growth inhibition at 10 uM relative to control; method in brief: as §1
[29] = tested on: T47D; test: Antitumor activity against human T47D cells assessed as growth inhibition at 10 uM relative to control; method in brief: as §2
[30] = tested on: MOLT-4; test: Antitumor activity against human MOLT-4 cells assessed as growth inhibition at 10 uM relative to control; method in brief: as §1
[31] = tested on: NCI-H226; test: Antitumor activity against human NCI-H226 cells assessed as growth inhibition at 10 uM relative to control; method in brief: as §1
[32] = tested on: SK-MEL-5; test: Antitumor activity against human SK-MEL-5 cells assessed as growth inhibition at 10 uM relative to control; method in brief: as §2
[33] = tested on: OVCAR-3; test: Antitumor activity against human OVCAR-3 cells assessed as growth inhibition at 10 uM relative to control; method in brief: as §1
[34] = tested on: SNB-19; test: Antitumor activity against human SNB-19 cells assessed as growth inhibition at 10 uM relative to control; method in brief: as §2
[35] = tested on: SF-268; test: Antitumor activity against human SF-268 cells assessed as growth inhibition at 10 uM relative to control; method in brief: as §1
[36] = tested on: SW-620; test: Antitumor activity against human SW-620 cells assessed as growth inhibition at 10 uM relative to control; method in brief: as §2
[37] = tested on: BT-549; test: Antitumor activity against human BT-549 cells assessed as growth inhibition at 10 uM relative to control; method in brief: as §1
[38] = tested on: HL-60; test: Antitumor activity against human HL-60 cells assessed as growth inhibition at 10 uM relative to control; method in brief: as §1
[39] = tested on: MDA-MB-468; test: Antitumor activity against human MDA-MB-468 cells assessed as growth inhibition at 10 uM relative to control; method in brief: as §1
[40] = tested on: COLO 205; test: Antitumor activity against human COLO 205 cells assessed as growth inhibition at 10 uM relative to control; method in brief: as §1
[41] = tested on: PC-3; test: Antitumor activity against human PC-3 cells assessed as growth inhibition at 10 uM relative to control; method in brief: as §1
[42] = tested on: LOX IMVI; test: Antitumor activity against human LOX IMVI cells assessed as growth inhibition at 10 uM relative to control; method in brief: as §1
[43] = tested on: Hs-578T; test: Antitumor activity against human Hs-578T cells assessed as growth inhibition at 10 uM relative to control; method in brief: as §1
[44] = tested on: CCRF-CEM; test: Antitumor activity against human CCRF-CEM cells assessed as growth inhibition at 10 uM relative to control; method in brief: as §1
[45] = tested on: NCI-H322M; test: Antitumor activity against human NCI-H322M cells assessed as growth inhibition at 10 uM relative to control; method in brief: as §1
[46] = tested on: 786-0; test: Antitumor activity against human 786-0 cells assessed as growth inhibition at 10 uM relative to control; method in brief: as §1

Structure (SMILES): N#Cc1c(-c2ccc(Cl)cc2)nc(N/N=C2/C(=O)Nc3ccccc32)nc1N1CCOCC1
- inhibition of growth at 10 µM [1]: < 1%
- inhibition of growth at 10 µM [2]: < 1%
- inhibition of growth at 10 µM [3]: < 1%
- inhibition of growth at 10 µM [4]: < 1%
- inhibition of growth at 10 µM [5]: < 1%
- inhibition of growth at 10 µM [6]: < 1%
- inhibition of growth at 10 µM [7]: < 1%
- inhibition of growth at 10 µM [8]: < 1%
- inhibition of growth at 10 µM [9]: < 1%
- inhibition of growth at 10 µM [10]: < 1%
- inhibition of growth at 10 µM [11]: < 1%
- inhibition of growth at 10 µM [12]: < 1%
- inhibition of growth at 10 µM [13]: < 1%
- inhibition of growth at 10 µM [14]: < 1%
- inhibition of growth at 10 µM [15]: 25.7%
- inhibition of growth at 10 µM [16]: < 1%
- inhibition of growth at 10 µM [17]: 10.5%
- inhibition of growth at 10 µM [18]: < 1%
- inhibition of growth at 10 µM [19]: < 1%
- inhibition of growth at 10 µM [20]: < 1%
- inhibition of growth at 10 µM [21]: < 1%
- inhibition of growth at 10 µM [22]: < 1%
- inhibition of growth at 10 µM [23]: < 1%
- inhibition of growth at 10 µM [24]: 21%
- inhibition of growth at 10 µM [25]: < 1%
- inhibition of growth at 10 µM [26]: < 1%
- inhibition of growth at 10 µM [27]: < 1%
- inhibition of growth at 10 µM [28]: < 1%
- inhibition of growth at 10 µM [29]: < 1%
- inhibition of growth at 10 µM [30]: < 1%
- inhibition of growth at 10 µM [31]: < 1%
- inhibition of growth at 10 µM [32]: < 1%
- inhibition of growth at 10 µM [33]: < 1%
- inhibition of growth at 10 µM [34]: < 1%
- inhibition of growth at 10 µM [35]: < 1%
- inhibition of growth at 10 µM [36]: 10.1%
- inhibition of growth at 10 µM [37]: < 1%
- inhibition of growth at 10 µM [38]: < 1%
- inhibition of growth at 10 µM [39]: < 1%
- inhibition of growth at 10 µM [40]: 1%
- inhibition of growth at 10 µM [41]: < 1%
- inhibition of growth at 10 µM [42]: < 1%
- inhibition of growth at 10 µM [43]: < 1%
- inhibition of growth at 10 µM [44]: < 1%
- inhibition of growth at 10 µM [45]: < 1%
- inhibition of growth at 10 µM [46]: < 1%

Structure (SMILES): N#Cc1c(-c2ccc(Cl)cc2)nc(NN2C(=O)c3ccccc3C2=O)nc1N1CCOCC1
- inhibition of growth at 10 µM [1]: < 1%
- inhibition of growth at 10 µM [2]: < 1%
- inhibition of growth at 10 µM [3]: 15.6%
- inhibition of growth at 10 µM [4]: < 1%
- inhibition of growth at 10 µM [5]: < 1%
- inhibition of growth at 10 µM [6]: < 1%
- inhibition of growth at 10 µM [7]: < 1%
- inhibition of growth at 10 µM [8]: < 1%
- inhibition of growth at 10 µM [9]: < 1%
- inhibition of growth at 10 µM [10]: < 1%
- inhibition of growth at 10 µM [11]: < 1%
- inhibition of growth at 10 µM [12]: < 1%
- inhibition of growth at 10 µM [13]: < 1%
- inhibition of growth at 10 µM [14]: < 1%
- inhibition of growth at 10 µM [15]: 16%
- inhibition of growth at 10 µM [16]: < 1%
- inhibition of growth at 10 µM [17]: < 1%
- inhibition of growth at 10 µM [18]: < 1%
- inhibition of growth at 10 µM [19]: < 1%
- inhibition of growth at 10 µM [20]: < 1%
- inhibition of growth at 10 µM [21]: < 1%
- inhibition of growth at 10 µM [22]: < 1%
- inhibition of growth at 10 µM [23]: < 1%
- inhibition of growth at 10 µM [24]: 15.4%
- inhibition of growth at 10 µM [25]: < 1%
- inhibition of growth at 10 µM [26]: < 1%
- inhibition of growth at 10 µM [27]: < 1%
- inhibition of growth at 10 µM [28]: < 1%
- inhibition of growth at 10 µM [29]: < 1%
- inhibition of growth at 10 µM [30]: < 1%
- inhibition of growth at 10 µM [31]: < 1%
- inhibition of growth at 10 µM [32]: < 1%
- inhibition of growth at 10 µM [33]: < 1%
- inhibition of growth at 10 µM [34]: < 1%
- inhibition of growth at 10 µM [35]: < 1%
- inhibition of growth at 10 µM [36]: < 1%
- inhibition of growth at 10 µM [37]: < 1%
- inhibition of growth at 10 µM [38]: < 1%
- inhibition of growth at 10 µM [39]: < 1%
- inhibition of growth at 10 µM [40]: < 1%
- inhibition of growth at 10 µM [41]: < 1%
- inhibition of growth at 10 µM [42]: < 1%
- inhibition of growth at 10 µM [43]: < 1%
- inhibition of growth at 10 µM [44]: < 1%
- inhibition of growth at 10 µM [45]: < 1%
- inhibition of growth at 10 µM [46]: < 1%
